According to ChEMBL document CHEMBL3085739, “Design, synthesis, and biological evaluation of 2-oxo-3,4-dihydropyrimido[4,5-d]pyrimidinyl derivatives as new irreversible epidermal growth factor receptor inhibitors with improved pharmacokinetic properties” (J Med Chem, 2013):
The source made the active and inactive calls. The calls are words filed in the database; no cut-off is given here.

What was measured:
[1] = AUC (0 to infinity) in Sprague-Dawley rat at 5 mg/kg, iv by LC/MS analysis; assay type: ADME, organism-based; design: time infinity, dose 5 mg/kg, route intravenous; conditions: plasma
Method in brief: (§1)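 Male Sprague-Dawley rats (180−220 g), n = 4 per route, single iv dose 5 mg/kg or oral gavage 25 mg/kg. Vehicle was 2% DMSO, 4% EtOH, 4% castor oil, 90% H2O. Orbital sinus blood was taken from 2 min to 72 h into heparinized tubes. Plasma levels were measured by LC/MS with propranolol internal standard and analysed by pharmacokinetic modelling.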

[2] = AUC (0 to infinity) in Sprague-Dawley rat at 25 mg/kg, po by LC/MS analysis; assay type: ADME, organism-based; design: dose 25 mg/kg, route oral, time infinity; conditions: plasma; method in brief: as §1
[3] = test system: NCI-H1975; test: Antitumor activity against human NCI-H1975 cells xenografted in SCID nude mouse assessed as tumor growth inhibition at 10 mg/kg, po qd after 14 days; assay type: functional; conditions: NCI-H1975, 336 h, read-out: TGI
Method in brief: (§2)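 SCID mice (6 weeks) were given H1975 cells subcutaneously in the right flank at 2 × 10^6 per mouse. At 200−300 mm3, n = 5 per group were randomized to daily oral vehicle or compound at 10 or 30 mg/kg for 14 days. Vehicle: 1% DMSO, 5% EtOH, 15% castor oil, 79% H2O. Tumors (W²·L/2) and body weight were measured every other day; TGI was calculated against vehicle controls.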

[4] = test system: NCI-H1975; test: Antitumor activity against human NCI-H1975 cells xenografted in po dosed SCID nude mouse assessed as tumor growth inhibition administered qd after 14 days; assay type: functional, organism-based; method in brief: as §2
[5] = target: T1, Dual specificity mitogen-activated protein kinase kinase 5 (Homo sapiens) (UniProt Q13163); test: Binding affinity to MEK5 (unknown origin)
T1 sequence (whole entry): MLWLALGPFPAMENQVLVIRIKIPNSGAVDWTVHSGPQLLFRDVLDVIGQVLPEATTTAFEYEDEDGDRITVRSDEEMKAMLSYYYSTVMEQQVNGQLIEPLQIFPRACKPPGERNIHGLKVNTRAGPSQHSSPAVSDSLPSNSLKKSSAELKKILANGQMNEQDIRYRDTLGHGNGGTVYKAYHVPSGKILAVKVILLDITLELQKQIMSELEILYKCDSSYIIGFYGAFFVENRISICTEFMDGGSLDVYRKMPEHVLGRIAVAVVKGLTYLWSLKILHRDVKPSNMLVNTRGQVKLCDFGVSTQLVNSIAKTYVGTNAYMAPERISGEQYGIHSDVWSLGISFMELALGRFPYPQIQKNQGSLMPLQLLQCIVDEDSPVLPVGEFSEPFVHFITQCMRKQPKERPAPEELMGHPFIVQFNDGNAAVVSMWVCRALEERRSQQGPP

[6] = Antiproliferative activity against human H460 cells expressing wild-type EGFR after 72 hrs by MTS assay; assay type: cell-based; conditions: NCI-H460, 72 h
Method in brief: (§3)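 MTS proliferation assay: cells exposed to compound for 72 h at six concentrations (0.1 nM to 10 μM), each concentration run six times. Cell number per line set to give an absorbance of 0.5–1.2 at […]. IC50 from a nonlinear sigmoidal dose–response fit. Values are means of at least three independent experiments.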

[7] = test system: Mus musculus; test: Toxicity in SCID nude mouse xenografted with human NCI-H1975 cells assessed as body weight loss at 10 to 30 mg/kg, po qd after 14 days relative to vehicle-treated control; assay type: organism-based; design: dose 10-30 mg/kg, route oral; conditions: in vivo, 336 h; method in brief: as §2
[8] = target: Proto-oncogene tyrosine-protein kinase Src (Homo sapiens) (UniProt P12931); test: Binding affinity to SRC (unknown origin)
Sequence of Proto-oncogene tyrosine-protein kinase Src (Homo sapiens) (P12931 2-536 limits assumed): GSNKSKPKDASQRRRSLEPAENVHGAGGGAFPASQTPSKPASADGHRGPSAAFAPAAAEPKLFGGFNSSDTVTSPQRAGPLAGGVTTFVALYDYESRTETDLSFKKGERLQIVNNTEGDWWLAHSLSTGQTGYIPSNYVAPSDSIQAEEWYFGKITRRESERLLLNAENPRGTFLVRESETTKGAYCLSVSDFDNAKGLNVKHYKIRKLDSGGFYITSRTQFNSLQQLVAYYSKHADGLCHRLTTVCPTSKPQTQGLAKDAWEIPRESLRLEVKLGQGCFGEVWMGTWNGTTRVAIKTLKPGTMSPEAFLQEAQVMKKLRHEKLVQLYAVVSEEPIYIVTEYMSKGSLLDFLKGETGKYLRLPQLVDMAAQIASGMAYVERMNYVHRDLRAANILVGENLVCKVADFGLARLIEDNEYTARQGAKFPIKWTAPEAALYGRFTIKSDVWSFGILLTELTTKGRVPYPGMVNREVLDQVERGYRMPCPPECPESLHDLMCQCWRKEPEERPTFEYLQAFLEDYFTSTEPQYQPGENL

[9] = Clearance in Sprague-Dawley rat at 25 mg/kg, po by LC/MS analysis; assay type: ADME, organism-based; design: dose 25 mg/kg, route oral; conditions: in vivo; method in brief: as §1
[10] = test system: NCI-H1975; test: Antitumor activity against human NCI-H1975 cells xenografted in SCID nude mouse assessed as tumor growth inhibition at 30 mg/kg, po qd after 14 days; assay type: functional; conditions: NCI-H1975, 336 h, read-out: TGI; method in brief: as §2
[11] = target: Mast/stem cell growth factor receptor Kit (Homo sapiens) (UniProt P10721); test: Binding affinity to KIT (unknown origin)
Sequence of Mast/stem cell growth factor receptor Kit (Homo sapiens) (P10721 whole entry): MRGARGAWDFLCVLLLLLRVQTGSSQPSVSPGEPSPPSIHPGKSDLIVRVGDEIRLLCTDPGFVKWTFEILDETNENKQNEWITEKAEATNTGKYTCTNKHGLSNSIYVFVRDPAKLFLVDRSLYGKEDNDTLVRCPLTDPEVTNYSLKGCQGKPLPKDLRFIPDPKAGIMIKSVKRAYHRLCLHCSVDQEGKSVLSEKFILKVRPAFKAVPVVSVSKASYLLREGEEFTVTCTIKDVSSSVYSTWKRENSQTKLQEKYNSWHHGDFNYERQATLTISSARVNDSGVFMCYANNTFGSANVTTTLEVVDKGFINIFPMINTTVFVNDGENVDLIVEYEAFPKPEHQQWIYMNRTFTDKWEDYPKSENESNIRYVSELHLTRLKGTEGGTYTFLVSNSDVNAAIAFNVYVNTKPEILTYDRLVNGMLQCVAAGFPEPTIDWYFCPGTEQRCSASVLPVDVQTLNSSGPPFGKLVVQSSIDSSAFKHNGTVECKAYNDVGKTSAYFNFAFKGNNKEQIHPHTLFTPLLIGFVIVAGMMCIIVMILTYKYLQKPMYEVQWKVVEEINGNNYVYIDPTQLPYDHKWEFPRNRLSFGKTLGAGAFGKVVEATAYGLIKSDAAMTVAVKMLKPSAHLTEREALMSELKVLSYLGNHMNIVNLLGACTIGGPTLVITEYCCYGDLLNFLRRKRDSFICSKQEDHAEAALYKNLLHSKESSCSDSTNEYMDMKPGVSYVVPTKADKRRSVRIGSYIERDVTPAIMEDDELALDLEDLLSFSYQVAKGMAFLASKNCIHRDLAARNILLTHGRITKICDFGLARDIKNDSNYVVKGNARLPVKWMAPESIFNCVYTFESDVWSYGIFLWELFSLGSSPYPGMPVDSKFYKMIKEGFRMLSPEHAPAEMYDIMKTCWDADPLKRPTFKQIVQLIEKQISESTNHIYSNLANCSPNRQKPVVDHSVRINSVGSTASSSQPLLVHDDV

[12] = target: Tyrosine-protein kinase ABL1 (Homo sapiens) (UniProt P00519); test: Binding affinity to ABL1 (unknown origin)
[13] = target: Epithelial discoidin domain-containing receptor 1 (Homo sapiens) (UniProt Q08345); test: Binding affinity to DDR1 (unknown origin)
[14] = test system: NCI-H1975; test: Effect on AKT protein level in human NCI-H1975 cells at 3 to 330 nM after 2 hrs by Western blotting analysis; assay type: functional, cell-based
Method in brief: (§4)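 H1975 cells were grown 24 h, then treated for 2 h with DMSO or 3–330 nM compound. Lysates were sonicated, run on SDS-PAGE, blotted to PVDF, blocked in 5% BSA/TBST, and probed for phospho/total EGFR (pY1068), Akt and Erk1/2 (pT202/pY204) with peroxidase secondary antibodies. Blots are representative of three experiments.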

[15] = target: Platelet-derived growth factor receptor beta (Homo sapiens) (UniProt P09619); test: Binding affinity to PDGFRbeta (unknown origin)
Sequence of Platelet-derived growth factor receptor beta (Homo sapiens) (P09619 whole entry): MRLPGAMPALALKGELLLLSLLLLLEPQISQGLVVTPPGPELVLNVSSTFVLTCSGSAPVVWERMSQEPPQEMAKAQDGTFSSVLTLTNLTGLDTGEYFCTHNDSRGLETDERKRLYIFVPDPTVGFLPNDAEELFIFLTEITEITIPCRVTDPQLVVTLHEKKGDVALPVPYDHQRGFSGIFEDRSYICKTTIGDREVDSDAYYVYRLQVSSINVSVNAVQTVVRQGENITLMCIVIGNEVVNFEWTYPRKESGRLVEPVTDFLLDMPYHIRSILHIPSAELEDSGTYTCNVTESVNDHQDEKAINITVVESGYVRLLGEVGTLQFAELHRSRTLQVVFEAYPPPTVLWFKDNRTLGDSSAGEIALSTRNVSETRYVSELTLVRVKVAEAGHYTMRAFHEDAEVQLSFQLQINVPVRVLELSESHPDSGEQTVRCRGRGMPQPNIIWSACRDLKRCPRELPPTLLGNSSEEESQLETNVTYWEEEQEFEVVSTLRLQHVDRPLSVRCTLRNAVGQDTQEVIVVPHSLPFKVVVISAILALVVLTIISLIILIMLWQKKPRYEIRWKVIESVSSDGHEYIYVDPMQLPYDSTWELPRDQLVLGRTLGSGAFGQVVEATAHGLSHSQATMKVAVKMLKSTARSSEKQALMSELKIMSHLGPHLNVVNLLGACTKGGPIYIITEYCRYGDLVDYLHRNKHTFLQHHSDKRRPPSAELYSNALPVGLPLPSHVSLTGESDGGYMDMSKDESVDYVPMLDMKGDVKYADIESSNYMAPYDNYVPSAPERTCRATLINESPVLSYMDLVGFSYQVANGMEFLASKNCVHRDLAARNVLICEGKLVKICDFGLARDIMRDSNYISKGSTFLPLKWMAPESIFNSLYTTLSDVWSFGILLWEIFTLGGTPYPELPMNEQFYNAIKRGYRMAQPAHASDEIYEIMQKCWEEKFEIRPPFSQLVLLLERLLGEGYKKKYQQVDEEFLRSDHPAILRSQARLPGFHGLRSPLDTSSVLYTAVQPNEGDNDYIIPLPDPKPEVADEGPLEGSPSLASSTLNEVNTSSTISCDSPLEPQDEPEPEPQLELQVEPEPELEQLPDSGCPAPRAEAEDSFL

[16] = test system: NCI-H358; test: Antiproliferative activity against human NCI-H358 cells expressing wild-type EGFR after 72 hrs by MTS assay; assay type: cell-based; conditions: NCI-H358, 72 h
[17] = target: Epidermal growth factor receptor (Homo sapiens, UniProt P00533, L858R); test: Inhibition of EGFR L858R mutant (unknown origin); assay type: protein assay
[18] = test system: NCI-H1975; test: Effect on ERK protein level in human NCI-H1975 cells at 3 to 330 nM after 2 hrs by Western blotting analysis; assay type: functional, cell-based; method in brief: as §4
[19] = Clearance in Sprague-Dawley rat at 5 mg/kg, iv by LC/MS analysis; assay type: ADME, organism-based; design: dose 5 mg/kg, route intravenous; conditions: in vivo; method in brief: as §1
[20] = Antiproliferative activity against human HCC827 cells expressing EGFR E746 to A750 deletion mutant after 72 hrs by MTS assay; assay type: functional, cell-based; conditions: HCC827, 72 h; method in brief: as §3
[21] = target: Receptor-type tyrosine-protein kinase FLT3 (Homo sapiens) (UniProt P36888); test: Binding affinity to FLT3 (unknown origin)
[22] = Antiproliferative activity against human HL7702 cells after 72 hrs by MTS assay; assay type: cell-based; conditions: L02, 72 h
[23] = test system: Epidermal growth factor receptor (Homo sapiens), P00533 [L858R,T790M]; conditions: NCI-H1975, 33 nM
Sequence of Epidermal growth factor receptor (Homo sapiens), P00533 [L858R,T790M] (P00533 whole entry T790M/L858R, looked up): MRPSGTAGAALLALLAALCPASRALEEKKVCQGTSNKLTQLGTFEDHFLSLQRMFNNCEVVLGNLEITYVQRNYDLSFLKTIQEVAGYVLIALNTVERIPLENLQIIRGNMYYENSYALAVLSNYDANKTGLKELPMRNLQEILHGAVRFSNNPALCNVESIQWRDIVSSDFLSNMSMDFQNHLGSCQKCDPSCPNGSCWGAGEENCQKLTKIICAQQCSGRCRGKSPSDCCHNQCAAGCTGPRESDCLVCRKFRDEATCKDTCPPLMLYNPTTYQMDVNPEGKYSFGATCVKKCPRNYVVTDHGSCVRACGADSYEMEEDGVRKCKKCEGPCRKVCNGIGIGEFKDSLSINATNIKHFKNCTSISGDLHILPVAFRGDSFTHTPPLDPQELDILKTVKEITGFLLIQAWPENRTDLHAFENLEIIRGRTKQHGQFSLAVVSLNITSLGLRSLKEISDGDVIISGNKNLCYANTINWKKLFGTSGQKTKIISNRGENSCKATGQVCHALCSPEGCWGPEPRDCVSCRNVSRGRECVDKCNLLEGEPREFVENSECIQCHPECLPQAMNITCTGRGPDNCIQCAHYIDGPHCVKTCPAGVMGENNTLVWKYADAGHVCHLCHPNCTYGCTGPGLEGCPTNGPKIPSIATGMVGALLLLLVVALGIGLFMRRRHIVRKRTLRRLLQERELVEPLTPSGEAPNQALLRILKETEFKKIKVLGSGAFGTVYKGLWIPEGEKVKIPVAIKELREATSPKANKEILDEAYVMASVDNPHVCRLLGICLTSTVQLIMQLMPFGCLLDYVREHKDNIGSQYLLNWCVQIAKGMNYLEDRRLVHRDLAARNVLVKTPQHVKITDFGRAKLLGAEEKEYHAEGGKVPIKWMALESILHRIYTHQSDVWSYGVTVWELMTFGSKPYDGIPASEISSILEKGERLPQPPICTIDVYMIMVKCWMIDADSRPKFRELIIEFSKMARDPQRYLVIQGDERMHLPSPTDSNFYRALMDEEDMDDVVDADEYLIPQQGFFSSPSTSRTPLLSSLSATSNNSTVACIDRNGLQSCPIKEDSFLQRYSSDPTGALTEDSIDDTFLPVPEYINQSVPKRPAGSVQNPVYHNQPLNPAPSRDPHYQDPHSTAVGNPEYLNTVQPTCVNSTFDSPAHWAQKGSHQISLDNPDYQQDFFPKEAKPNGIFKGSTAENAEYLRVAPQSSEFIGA

[24] = target: Tyrosine-protein kinase Blk (Homo sapiens) (UniProt P51451); test: Binding affinity to BLK (unknown origin)
Sequence of Tyrosine-protein kinase Blk (Homo sapiens) (P51451 2-505 limits assumed): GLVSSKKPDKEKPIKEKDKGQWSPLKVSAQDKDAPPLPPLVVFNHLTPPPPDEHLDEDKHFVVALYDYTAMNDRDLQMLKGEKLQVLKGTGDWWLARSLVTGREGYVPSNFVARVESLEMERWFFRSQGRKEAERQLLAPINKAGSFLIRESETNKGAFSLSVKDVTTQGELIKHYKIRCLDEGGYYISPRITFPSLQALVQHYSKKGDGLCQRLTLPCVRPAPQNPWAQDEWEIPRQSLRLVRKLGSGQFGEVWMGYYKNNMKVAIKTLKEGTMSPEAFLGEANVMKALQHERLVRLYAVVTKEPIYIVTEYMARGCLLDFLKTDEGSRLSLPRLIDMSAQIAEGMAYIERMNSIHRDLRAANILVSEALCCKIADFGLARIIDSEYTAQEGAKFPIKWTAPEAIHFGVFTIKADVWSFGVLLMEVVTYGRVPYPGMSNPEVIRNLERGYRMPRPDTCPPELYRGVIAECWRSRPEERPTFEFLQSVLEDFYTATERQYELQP

[25] = Antiproliferative activity against human 95-D cells expressing wild-type EGFR after 72 hrs by MTS assay; assay type: cell-based; method in brief: as §3
[26] = target: Epidermal growth factor receptor (Homo sapiens, UniProt P00533, T790M); test: Inhibition of EGFR T790M mutant (unknown origin); assay type: protein assay
[27] = Cmax in Sprague-Dawley rat at 5 mg/kg, iv by LC/MS analysis; assay type: ADME, organism-based; design: dose 5 mg/kg, route intravenous; conditions: in vivo; method in brief: as §1

C=CC(=O)N1CC[C@H](N2C(=O)N(c3ccccc3)Cc3cnc(Nc4ccc(N5CCN(C)CC5)c(C)c4)nc32)C1
AUC(0-inf) [1]: 1640 ng·h/mL
AUC(0-inf) [2]: 2490 ng·h/mL
inhibition in vivo at 10 mg/kg [3]: 35.4%
TGI [4]: Dose-dependent effect
Activity [5]: Active
IC50 [6]: 16000 nM
Activity [7]: < 5%
Activity [8]: Active
CL/F [9]: 167 mL/min/kg
inhibition in vivo at 30 mg/kg [10]: 56.8%
Activity [11]: Active
Activity [12]: Active
Activity [13]: Active
Activity [14]: inactive
Activity [15]: Active
IC50 [16]: > 20000 nM
IC50 [17]: 3 nM
Activity [18]: inactive
clearance [19]: 51.7 mL/min/kg
IC50 [20]: 5 nM
Activity [21]: Active
IC50 [22]: > 10000 nM
inhibition [23]: Active
Activity [24]: Active
IC50 [25]: 4000 nM
IC50 [26]: 10 nM
Cmax [27]: 3980 ng/mL
